From ChEMBL document CHEMBL1240369, “Antiviral efficacy of the novel compound BIT225 against HIV-1 release from human macrophages” (Antimicrob Agents Chemother, 2010)
Calls of active or inactive are those of the source. The calls are words filed in the database; no cut-off is given here.

Tests used:
[1] = test system: Human immunodeficiency virus 1; test: Antiviral activity against HIV1 Ba-L […] assessed as inhibition integration of virus to host cell genome at 10 uM; format: functional; parameters: scale not given: the % may be the effect or the level left
Method in brief: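 Run in TZM-bl indicator cells (HIV-1 integration activates luciferase), not MDM, infected with HIV-1Ba-L in the presence of BIT225 across 0.3125 to 10 μM. Lysates were given luciferin and light was read on an illuminometer. Percent inhibition of integration was taken relative to DMSO-treated control. Data are from three separate experiments.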

[2] = test system: MDM; test: Inhibition of Vpu ion channel in 0.05 MOI HIV1 Ba-L chronically infected in 7-14 days differentiated human MDM cells assessed as viral inhibition at 10 uM after 7 days post treatment; format: cell-based; conditions: Human immunodeficiency virus 1
Method in brief: (§1)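 Chronic infection model: MDM were incubated with HIV-1 Ba-L for 3 h and left 7 days unwashed, then washed three times and given a single 10 μM dose (DMSO control). Supernatants were sampled routinely for RT activity. In the washout arm, compound was removed and cells kept drug-free for an additional 20 days.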

[3] = test system: Human immunodeficiency virus 2; test: Antiviral activity against 0.05 MOI HIV2 cytopathic strain chronically infected in 7-14 days differentiated human MDM cells assessed as viral inhibition measured after 7 days; format: functional
Method in brief: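 Day 14 MDM from three seronegative donors were infected at MOI 0.05 for 7 days, then washed free of extracellular virus. Cultures then ran a further 7 days with or without 10 μM BIT225, from day 21. Day 28 supernatants were assayed by RT activity ELISA. Percent inhibition was taken versus untreated controls, as mean of three donors.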

[4] = test system: Human immunodeficiency virus 1; test: Inhibition of HIV1 Vpu ion channel activity
Method in brief: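 Planar lipid bilayer of POPE:POPC (50:50) in n-decane, with 50 mM KCl in 10 mM MES […] in both chambers. Synthetic Vpu peptide (150 ng) was added to cis and trans sides with stirring. K+ current appeared at −100 mV and was recorded at −40 mV, filtered at 1 kHz. Mean currents were taken over 10–30 s before and after compound (40 μM).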

[5] = Cytotoxicity against human TZM-bl cells assessed as cell viability up to 20 uM by MTT assay; format: cell-based
[6] = test system: MDM; test: Inhibition of Vpu ion channel in 0.001 MOI HIV1 Ba-L infected in 14 days differentiated human MDM cells assessed as viral inhibition by RT assay; format: cell-based; parameters: scale not given: the % may be the effect or the level left; conditions: Human immunodeficiency virus 1
Method in brief: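 MDM differentiated for 7, 10 or 14 days were infected with HIV-1 Ba-L across a range of MOIs, washed three times with PBS and cultured 7 days with 10 μM compound or equal-volume DMSO. On day 7 postinfection, supernatant RT activity was measured (and infectivity on TZM-bl cells). Cell lysates went to real-time PCR for LTR-gag DNA, normalised to albumin copies.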

[7] = test system: MDM; test: Inhibition of Vpu ion channel in 0.05 MOI HIV1 Ba-L chronically infected in 10-14 days differentiated human MDM cells assessed as viral inhibition after 5 days post treatment relative to control; format: cell-based; conditions: Human immunodeficiency virus 1; method in brief: as §1
[8] = Selectivity index, ratio of TC50 for human MDM cells to EC50 for HIV1 92TH001 infected in human MDM cells; format: toxicity, cell-based; conditions: read-out: Selectivity Index
[9] = Inhibition of Vpu ion channel in HIV1 92UG029 in human MDM assessed as inhibition of vrius release; parameters: species or system Human immunodeficiency virus 1
[10] = Inhibition of Vpu ion channel in HIV1 93BR029 in human MDM assessed as inhibition of vrius release; parameters: species or system Human immunodeficiency virus 1
[11] = test system: MDM; test: Inhibition of Vpu ion channel in 0.05 MOI HIV1 Ba-L chronically infected in 10-14 days differentiated human MDM cells assessed as viral inhibition after 1 day relative to control; format: cell-based; conditions: Human immunodeficiency virus 1; method in brief: as §1

Cn1cc(-c2cccc3cc(C(=O)NC(=N)N)ccc23)cn1
Activity [1]: 6%
Activity [2]: Active
inhibition (INH) [3]: 6.1%
Activity [4]: 40 µM
Activity [5]: Non-toxic
Activity [6]: 77%
inhibition [7]: 91.5%
selectivity ratio [8]: 140
EC50 [9]: 14.4 µM
EC50 [10]: 1.9 µM
inhibition [11]: 60.7%
